Active and inactive are the calls of the source. No cut-off for these calls is given here.
Experiments:
[1] = biological target: T1, 5-hydroxytryptamine receptor 1A (Rattus norvegicus, UniProt P19327); test: Displacement of [3H]8-OH-DPAT from 5HT1A receptor in rat hippocampal membranes; format: cell membranes, Hippocampus, Membrane
T1 sequence (P19327 whole entry): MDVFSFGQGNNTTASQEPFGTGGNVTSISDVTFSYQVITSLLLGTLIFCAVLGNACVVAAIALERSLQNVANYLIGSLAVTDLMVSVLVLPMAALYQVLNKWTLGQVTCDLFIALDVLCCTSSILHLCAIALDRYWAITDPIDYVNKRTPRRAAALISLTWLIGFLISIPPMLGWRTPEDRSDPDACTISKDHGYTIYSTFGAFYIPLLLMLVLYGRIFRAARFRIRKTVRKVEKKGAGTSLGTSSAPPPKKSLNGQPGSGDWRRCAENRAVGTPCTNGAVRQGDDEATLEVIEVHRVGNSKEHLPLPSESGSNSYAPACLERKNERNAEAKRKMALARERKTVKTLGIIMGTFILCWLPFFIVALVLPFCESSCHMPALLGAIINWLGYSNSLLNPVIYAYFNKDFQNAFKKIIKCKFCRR

Mus musculus [2] = test: Anxiolytic activity in Albino Swiss mouse assessed as number of punished crossing administered intraperitoneally dose equivalent to 0.1 of LD50 after 30 mins measured for 1 min by four-plate test; format: functional, organism-based
Procedure, shortened: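 Male Albino Swiss mice (20-24 g), 8 per group, received ip compound in 1% Tween 80 (0.1 mL/10 g) at a dose equal to 0.1 of LD50; vehicle controls. Four-plate test 30 min later; punished crossings counted over 1 min.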

Mus musculus [3] = test: Effect on spontaneous locomotor activity in Albino Swiss mouse administered intraperitoneally dose equivalent to 0.1 of LD50 after 30 mins measured for 60 min by automatic photoresistor actometer
Mus musculus [4] = test: Neurotoxicity in Albino Swiss mouse administered intraperitoneally dose equivalent to 0.1 of LD50 after 30 mins measured for 1 min by chimney test; format: toxicity, organism-based; conditions: in vivo, ip
Procedure, shortened: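 Male Albino Swiss mice (20-24 g), i.p. suspension in 1% Tween 80 at 0.1 mL/10 g body weight, with vehicle controls and 8 mice per group. Tested 30 min post-dose by having mice climb backwards up a plastic tube (3 cm inner diameter, 25 cm long). Failing three tasks within 60 s scored as motor impairment, reported as % of animals failing.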

[5] = biological target: 5-hydroxytryptamine receptor 2A (Homo sapiens, UniProt P28223); test: Displacement of [3H]ketanserin from 5HT2A receptor
Mus musculus [6] = test: Antidepressive activity in Albino Swiss mouse assessed as total immobility time at 15 mg/kg, ip after 30 mins measured for 4 mins by forced swimming test; format: functional; conditions: route intraperitoneal
Procedure, shortened: (§1)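 Forced swimming test in male Albino Swiss mice (20-24 g), 8 per group. Compounds given ip as suspensions in 1% Tween 80, 0.1 mL/10 g, at doses of 0.1-0.00635 of LD50, 30 min before test; imipramine 15 mg/kg ip as reference; controls got vehicle. Mice swam 6 min in a glass cylinder with 15 cm of 25 °C water; total immobility time scored; mean ± SEM.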

Mus musculus [7] = test: Antidepressive activity in Albino Swiss mouse assessed as total immobility time at 2.5 mg/kg, ip after 30 mins measured for 4 mins by forced swimming test; format: functional; conditions: route intraperitoneal; procedure, shortened: as §1
Mus musculus [8] = test: Antidepressive activity in Albino Swiss mouse assessed as total immobility time at 10 mg/kg, ip after 30 mins measured for 4 mins by forced swimming test; format: functional; conditions: route intraperitoneal; procedure, shortened: as §1
Mus musculus [9] = test: Antidepressive activity in Albino Swiss mouse assessed as total immobility time at 5 mg/kg, ip after 30 mins measured for 4 mins by forced swimming test; format: functional; conditions: route intraperitoneal; procedure, shortened: as §1
Mus musculus [10] = test: Antidepressive activity in Albino Swiss mouse assessed as total immobility time at 1.25 mg/kg, ip after 30 mins measured for 4 mins by forced swimming test; format: functional; conditions: route intraperitoneal; procedure, shortened: as §1
Mus musculus [11] = test: Antidepressive activity in Albino Swiss mouse assessed as total immobility time at 20 mg/kg, ip after 30 mins measured for 4 mins by forced swimming test; format: functional; conditions: route intraperitoneal; procedure, shortened: as §1
[12] = Selectivity ratio of Ki for 5HT2A receptor to Ki for rat 5HT1A receptor

5-hydroxytryptamine receptor 2A, sequence (P28223 whole entry): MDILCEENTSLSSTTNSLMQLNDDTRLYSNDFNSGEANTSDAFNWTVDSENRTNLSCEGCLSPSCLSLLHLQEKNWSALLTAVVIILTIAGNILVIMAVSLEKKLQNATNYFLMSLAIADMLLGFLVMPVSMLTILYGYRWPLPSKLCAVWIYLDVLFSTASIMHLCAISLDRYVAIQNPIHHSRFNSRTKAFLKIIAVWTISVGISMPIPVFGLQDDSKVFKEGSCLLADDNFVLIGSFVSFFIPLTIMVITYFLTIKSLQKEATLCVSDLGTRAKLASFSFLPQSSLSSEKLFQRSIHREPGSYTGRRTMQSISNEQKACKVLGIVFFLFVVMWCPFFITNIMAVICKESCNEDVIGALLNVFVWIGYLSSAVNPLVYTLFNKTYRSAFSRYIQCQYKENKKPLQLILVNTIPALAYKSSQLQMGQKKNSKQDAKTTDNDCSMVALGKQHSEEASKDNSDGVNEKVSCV

| SMILES | Ki [1] | Activity (Mus musculus [2]) | Activity (Mus musculus [3]) | Activity (Mus musculus [4]) | Ki [5] | other results |
| --- | --- | --- | --- | --- | --- | --- |
| CC(=O)OC12C=C(C)C(C(C)C1)C1C(=O)N(OCCCN3CCN(c4cccc(Cl)c4)CC3)C(=O)C12 (configuration not stated) | 37 nM | inactive | inactive | Not Active | 376 nM | – |
| CC(=O)OC12C=C(C)C(C(C)C1)C1C(=O)N(CCCCN3CCN(c4ccccc4)CC3)C(=O)C12 (configuration not stated) | 34 nM | inactive | inactive | Not Active | 286 nM | – |
| CC1CC2(C)CC(=O)C1C1C(=O)N(CCCCN3CCN(c4ncccn4)CC3)C(=O)C12 (configuration not stated) | 1520 nM | – | – | – | 3380 nM | – |
| COc1ccccc1N1CCN(CCCON2C(=O)C3C4C=CC(OC)(CC4)C3C2=O)CC1 (configuration not stated) | 31 nM | – | – | – | 1390 nM | – |
| CC(=O)OC12C=C(C)C(C(C)C1)C1C(=O)N(OCCCN3CCN(c4ccccc4)CC3)C(=O)C12 (configuration not stated) | 115 nM | inactive | inactive | Not Active | 375 nM | – |
| CC1CC2(C)CC(=O)C1C1C(=O)N(OCCCN3CCN(c4cccc(Cl)c4)CC3)C(=O)C12 (configuration not stated) | 92 nM | inactive | inactive | Not Active | 110 nM | – |
| COc1ccccc1N1CCN(CCCN2C(=O)C3C4C(C)=CC(OC(C)=O)(CC4C)C3C2=O)CC1 (configuration not stated) | 35 nM | inactive | inactive | Not Active | 1020 nM | – |
| CCOC12CCC(C(=O)C1)C1C(=O)N(CCCCN3CCN(c4ccccc4OC)CC3)C(=O)C12 (configuration not stated) | 26 nM | – | – | – | 2790 nM | – |
| COc1ccccc1N1CCN(CCCCN2C(=O)C3C4C(=O)CC(OC(C)=O)(CC4(C)C)C3C2=O)CC1 (configuration not stated) | 22 nM | – | – | – | 770 nM | – |
| COc1ccccc1N1CCN(CCCCN2C(=O)C3C4C(=O)CC(C)(CC4C)C3C2=O)CC1 (configuration not stated) | 25 nM | inactive | inactive | Not Active | 522 nM | – |
| COc1ccccc1N1CCN(CCCON2C(=O)C3C4C(C)=CC(OC(C)=O)(CC4C)C3C2=O)CC1 (configuration not stated) | 27 nM | inactive | inactive | Not Active | 681 nM | – |
| CC(=O)OC12C=C(C)C(C(C)C1)C1C(=O)N(CCCN3CCN(c4ccccc4)CC3)C(=O)C12 (configuration not stated) | 294 nM | – | – | – | 575 nM | – |
| CC1CC2(C)CC(=O)C1C1C(=O)N(CCCCN3CCN(c4ccccn4)CC3)C(=O)C12 (configuration not stated) | 202 nM | – | – | – | 577 nM | – |
| CC1CC2(C)CC(=O)C1C1C(=O)N(CCCCN3CCN(Cc4ccccc4)CC3)C(=O)C12 (configuration not stated) | 2730 nM | – | – | – | 2090 nM | – |
| CC1CC2(C)CC(=O)C1C1C(=O)N(CCCN3CCN(c4ccccc4)CC3)C(=O)C12 (configuration not stated) | 344 nM | – | – | – | 292 nM | – |
| CC1CC2(C)CC(=O)C1C1C(=O)N(CCCCN3CCN(c4ccccc4)CC3)C(=O)C12 (configuration not stated) | 50 nM | inactive | inactive | Not Active | 181 nM | – |
| CN(C)CCCN1c2ccccc2CCc2ccccc21 [IMIPRAMINE] | – | – | – | – | – | Time (Mus musculus [6]): 69.5 s |
| CC(=O)OC12C=C(C)C(C(C)C1)C1C(=O)N(OCCCN3CCN(c4ccccc4F)CC3)C(=O)C12 (configuration not stated) | 80 nM | inactive | inactive | Not Active | 1070 nM | Time (Mus musculus [7]): 56.8 s; Time (Mus musculus [8]): 27.5 s; Time (Mus musculus [9]): 48.3 s; Time (Mus musculus [10]): 114.3 s; Time (Mus musculus [11]): 18.4 s |
| CC1CC2(C)CC(=O)C1C1C(=O)N(OCCCN3CCN(c4ccccc4F)CC3)C(=O)C12 (configuration not stated) | 331 nM | – | – | – | 910 nM | – |
| COc1ccccc1N1CCN(CCCCN2C(=O)C3C4C(C)=CC(OC(C)=O)(CC4C)C3C2=O)CC1 (configuration not stated) | 10 nM | inactive | inactive | Not Active | 737 nM | Time (Mus musculus [8]): 71.7 s; Time (Mus musculus [9]): 113.8 s; Ratio Ki [12]: 74 |
| COc1ccccc1N1CCN(CCCN2C(=O)C3C4C(=O)CC(C)(CC4C)C3C2=O)CC1 (configuration not stated) | 44 nM | inactive | inactive | Not Active | 429 nM | – |
| COc1ccccc1N1CCN(CCCON2C(=O)C3C4C(=O)CC(C)(CC4C)C3C2=O)CC1 (configuration not stated) | 124 nM | inactive | inactive | Not Active | 637 nM | Time (Mus musculus [7]): 83.5 s; Time (Mus musculus [8]): 31.2 s; Time (Mus musculus [9]): 63.5 s; Time (Mus musculus [10]): 123.7 s; Time (Mus musculus [11]): 29.4 s |
| CC(=O)OC12C=C(C)C(C(C)C1)C1C(=O)N(CCCCN3CCN(c4ccc(F)cc4)CC3)C(=O)C12 (configuration not stated) | 286 nM | – | – | – | 170 nM | – |
| CC(=O)OC12C=C(C)C(C(C)C1)C1C(=O)N(CCCCN3CCN(Cc4ccccc4)CC3)C(=O)C12 (configuration not stated) | 1420 nM | – | – | – | 9720 nM | – |
| CC1CC2(C)CC(=O)C1C1C(=O)N(CCCCN3CCN(c4ccc(F)cc4)CC3)C(=O)C12 (configuration not stated) | 521 nM | inactive | inactive | Not Active | 102 nM | – |
| CC1CC2(C)CC(=O)C1C1C(=O)N(OCCCN3CCN(c4ccccc4)CC3)C(=O)C12 (configuration not stated) | 616 nM | – | – | – | 300 nM | – |
| CC(=O)OC12C=C(C)C(C(C)C1)C1C(=O)N(CCCCN3CCN(c4ncccn4)CC3)C(=O)C12 (configuration not stated) | 800 nM | – | – | – | 6020 nM | – |
| CC(=O)OC12C=C(C)C(C(C)C1)C1C(=O)N(CCCCN3CCN(c4ccccn4)CC3)C(=O)C12 (configuration not stated) | 97 nM | inactive | inactive | Not Active | 965 nM | – |
| CC(=O)OC12C=C(C)C(C(C)C1)C1C(=O)N(OCCCN3CCN(c4ccccn4)CC3)C(=O)C12 (configuration not stated) | 200 nM | – | – | – | 1840 nM | – |

Reference: ChEMBL document CHEMBL1152861, “Synthesis and serotonin receptor activity of the arylpiperazine alkyl/propoxy derivatives of new azatricycloundecanes” (Eur J Med Chem, 2009)
